According to PubChem BioAssay AID623887 (Johns Hopkins Ion Channel Center, 2012):
Values joined by “and” are separate entries in the source; they are usually repeats but may differ in a detail not shown here. Identical values can stand only once. Active and inactive are the calls of the source.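 How the source made its calls: active means blocks the KCNK9 potassium channel at some tested concentration and gives a dose response curve; inactive means the rest.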

Biological target: Potassium channel subfamily K member 9 (Homo sapiens) (UniProt Q9NPC2)
Assay: concentration-dependent blockade of KCNK9 channel – cell-based, round 4, SAR follow-up (AID 623887)
Settings: HEK293-KCNK9 thallium flux, FluxOR fluorescence
Outline: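 System: tetracycline-induced HEK293 cells stably expressing the KCNK9 channel / Also added: Potassium/thallium sulfate stimulus buffer (5x stock) / Doses: multi-concentration series of test compound / Incubation: 90 min dye loading, then 20 min compound preincubation at room temperature / Signal: kinetic FluxOR fluorescence of thallium influx, 110 s after stimulus / Repeats: replicates per concentration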

Potassium channel subfamily K member 9 (Homo sapiens), sequence (Q9NPC2 whole entry, looked up): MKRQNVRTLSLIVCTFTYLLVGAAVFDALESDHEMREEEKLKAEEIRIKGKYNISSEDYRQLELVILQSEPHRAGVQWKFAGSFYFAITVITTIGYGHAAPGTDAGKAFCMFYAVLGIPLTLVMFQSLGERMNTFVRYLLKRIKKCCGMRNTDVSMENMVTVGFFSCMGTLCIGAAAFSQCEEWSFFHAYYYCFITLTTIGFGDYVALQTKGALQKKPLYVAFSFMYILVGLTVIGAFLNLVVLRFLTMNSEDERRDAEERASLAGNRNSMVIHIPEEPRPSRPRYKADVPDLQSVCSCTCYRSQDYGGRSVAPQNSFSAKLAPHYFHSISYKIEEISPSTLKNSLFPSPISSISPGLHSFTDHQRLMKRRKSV

| SMILES | IC50 |
| --- | --- |
| C[C@H](C1CCCCC1)n1c(-c2ccccc2F)n[nH]c1=S | 683 nM |
| CC(C1CC2CCC1C2)n1c(-c2ccco2)nn(CCc2ccncc2)c1=S (stereo not drawn) | 223 nM |
| C[C@@H]([C@@H]1CC2CC[C@H]1C2)n1c(-c2ccco2)n[nH]c1=S | 181 nM and 128 nM |
| COc1cccc(-c2n[nH]c(=S)n2[C@H](C)C2CCCCC2)c1 | 3420 nM |
| C[C@H]([C@@H]1CC2CC[C@H]1C2)n1c(-c2ccco2)n[nH]c1=S | 53 nM |
| COc1ccc(CSc2nnc(-c3ccco3)n2C(C)C2CC3CCC2C3)cc1OC (stereo not drawn) | 547 nM |
| CC(C1CC2CCC1C2)n1c(SCC(=O)N2CCN(C)CC2)nnc1-c1ccco1 (stereo not drawn) | 28000 nM |
| COc1ccc(NC(=O)CSc2nnc(-c3ccco3)n2C(C)C2CC3CCC2C3)cc1OC (stereo not drawn) | 18300 nM |
| C[C@@H]([C@@H]1CC2CC[C@H]1C2)n1c(-c2ccsc2)n[nH]c1=S | 146 nM and 544 nM |

Other lines, results leading:

| IC50 | SMILES |
| --- | --- |
| 180 nM | CC([C@@H]1CC2CC[C@H]1C2)n1c(-c2ccsc2)n[nH]c1=S (stereo partly drawn) |
| 141 nM | CCCC(=O)C1CCN(c2ncnc3c2CN(C(=O)c2ccc(-c4ccccc4)cc2)CC3)CC1 |
| 28000 nM | COc1cccc(-c2nnc(SSc3nnc(-c4cccc(OC)c4)n3C(C)C3CC4CCC3C4)n2C(C)C2CC3CCC2C3)c1 (stereo not drawn) |
| 428 nM | C[C@H](C1CCCCC1)n1c(-c2ccsc2)n[nH]c1=S |
| 582 nM | CC(C1C[C@H]2CCC1C2)n1c(-c2ccsc2)n[nH]c1=S (stereo partly drawn) |
| 663 nM | COc1ccc(C(=O)CCSc2nnc(-c3ccco3)n2C(C)C2CC3CCC2C3)cc1OC (stereo not drawn) |
| 169 nM | C[C@H]([C@@H]1CC2CC[C@H]1C2)n1c(-c2ccccc2F)n[nH]c1=S |
| 1830 nM | CC(C1CC2CCC1C2)n1c(SCCc2cccc(O)c2)nnc1-c1ccco1 (stereo not drawn) |
| 3200 nM | COc1ccc(CC(=O)NCc2ccccc2-c2ccccc2C(=O)NCc2ccc(F)cc2F)cc1 |
| 467 nM | COc1cccc(-c2n[nH]c(=S)n2[C@H](C)[C@@H]2CC3CC[C@H]2C3)c1 |
| 3090 nM | CC(C1CC2CCC1C2)n1c(SCCc2ccccn2)nnc1-c1ccco1 (stereo not drawn) |
| 1190 nM | COc1cccc(CCSc2nnc(-c3ccco3)n2C(C)C2CC3CCC2C3)c1 (stereo not drawn) |

Same assay, conditions: HEK293-KCNK9 thallium flux, FluxOR fluorescence; at 30 µM (top of the series)

| SMILES | flux ratio, lower = inhibition |
| --- | --- |
| CC(C1CC2CCC1C2)n1c(SCCN2CCOCC2)nnc1-c1ccco1 (stereo not drawn) | inactive |
| CC(C1CCN(C)CC1)n1c(-c2ccco2)n[nH]c1=S (stereo not drawn) | inactive |
